The record followed here is ChEMBL document CHEMBL1127698, “Matrix metalloproteinase inhibitors containing a (carboxyalkyl)amino zinc ligand: modification of the P1 and P2' residues” (J Med Chem, 1994).

One series concerns the target T1, Interstitial collagenase (Homo sapiens, UniProt P03956).
T1 sequence (P03956 whole entry): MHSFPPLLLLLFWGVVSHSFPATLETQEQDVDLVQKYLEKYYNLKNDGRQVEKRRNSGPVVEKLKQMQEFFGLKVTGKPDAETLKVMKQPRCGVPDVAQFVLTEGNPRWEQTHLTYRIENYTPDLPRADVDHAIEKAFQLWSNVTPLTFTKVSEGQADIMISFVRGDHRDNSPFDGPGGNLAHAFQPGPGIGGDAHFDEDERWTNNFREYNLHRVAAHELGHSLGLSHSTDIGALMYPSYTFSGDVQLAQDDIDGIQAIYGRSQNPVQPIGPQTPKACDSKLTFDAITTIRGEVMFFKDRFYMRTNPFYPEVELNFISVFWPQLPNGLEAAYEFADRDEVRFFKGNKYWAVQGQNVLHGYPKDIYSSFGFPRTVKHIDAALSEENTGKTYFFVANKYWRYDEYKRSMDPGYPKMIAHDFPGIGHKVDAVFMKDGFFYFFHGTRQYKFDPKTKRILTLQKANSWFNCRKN
As to the kind of experiment: Activity against human collagenase (MMP-1).

Series [1] in a line: Half-life period for the activity is tested at pH 6.8. Format: ADME. In outline:
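Inhibitor at 20 μM in 20 mM sodium phosphate, pH 6.8, held at 30 °C. Aliquots were injected every 3 h over 24 h onto C18 reverse-phase HPLC with a 5–60% acetonitrile gradient containing 0.1% TFA.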

Series [2] addresses Matrix metalloproteinase-9 (Homo sapiens, UniProt P14780). As to the kind of experiment: Activity against human gelatinase (MMP-9). The procedure, abridged:
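Human gelatinase at 1 nM in pH 7.6 Tris buffer (200 mM NaCl, 5 mM CaCl2, 20 μM ZnSO4, 0.05% Brij 35), with inhibitors at 3-fold dilutions from 10 000 to 0.057 nM. Ki came from % inhibition vs log concentration, with substrate far below Km.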

The next series addresses Stromelysin-1 (Homo sapiens, UniProt P08254). The experiment in a line: Activity against human stromelysin (MMP-3). The procedure, abridged: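 Fluorogenic stromelysin assay: human enzyme 10 nM in pH 7.6 Tris buffer (200 mM NaCl, 5 mM CaCl2, 20 μM ZnSO4, 0.05% Brij 35). Inhibitors ran from 10 000 to 0.057 nM in 3-fold steps. Ki came from % inhibition vs log[inhibitor], with substrate far below Km.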

Sequence of Matrix metalloproteinase-9 (P14780 whole entry): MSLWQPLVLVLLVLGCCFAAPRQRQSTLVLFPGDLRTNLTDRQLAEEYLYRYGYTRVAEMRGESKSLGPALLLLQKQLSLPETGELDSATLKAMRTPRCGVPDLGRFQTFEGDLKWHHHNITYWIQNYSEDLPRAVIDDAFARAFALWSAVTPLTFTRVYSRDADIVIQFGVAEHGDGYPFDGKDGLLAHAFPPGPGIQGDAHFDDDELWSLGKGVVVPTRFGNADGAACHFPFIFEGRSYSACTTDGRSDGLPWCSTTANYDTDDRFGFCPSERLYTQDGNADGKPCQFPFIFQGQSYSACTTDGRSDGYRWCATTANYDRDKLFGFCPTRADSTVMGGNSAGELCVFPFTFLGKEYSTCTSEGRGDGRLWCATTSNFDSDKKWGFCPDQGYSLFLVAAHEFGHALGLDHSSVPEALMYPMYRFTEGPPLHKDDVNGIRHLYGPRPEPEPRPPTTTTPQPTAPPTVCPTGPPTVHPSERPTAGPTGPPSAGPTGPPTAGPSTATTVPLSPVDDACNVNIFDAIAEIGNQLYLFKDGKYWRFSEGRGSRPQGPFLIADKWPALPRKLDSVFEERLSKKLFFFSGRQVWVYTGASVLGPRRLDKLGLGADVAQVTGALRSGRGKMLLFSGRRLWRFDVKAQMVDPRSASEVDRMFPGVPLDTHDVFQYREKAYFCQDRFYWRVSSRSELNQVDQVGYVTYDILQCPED
Sequence of Stromelysin-1 (P08254 whole entry): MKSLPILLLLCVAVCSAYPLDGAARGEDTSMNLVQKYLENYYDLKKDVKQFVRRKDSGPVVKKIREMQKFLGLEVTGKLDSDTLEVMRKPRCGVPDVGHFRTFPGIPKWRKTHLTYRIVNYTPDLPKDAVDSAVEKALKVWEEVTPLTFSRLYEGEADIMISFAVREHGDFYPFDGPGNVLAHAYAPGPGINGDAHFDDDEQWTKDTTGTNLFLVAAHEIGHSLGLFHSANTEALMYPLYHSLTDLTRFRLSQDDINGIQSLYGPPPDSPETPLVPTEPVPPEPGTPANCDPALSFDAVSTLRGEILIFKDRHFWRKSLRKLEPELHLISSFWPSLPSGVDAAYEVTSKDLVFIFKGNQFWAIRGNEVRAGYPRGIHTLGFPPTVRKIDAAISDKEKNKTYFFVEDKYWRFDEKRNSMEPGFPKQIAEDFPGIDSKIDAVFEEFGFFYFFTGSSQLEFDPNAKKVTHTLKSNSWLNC

By IC50 is commonly meant the point on the concentration scale where inhibition reaches its midpoint. What is called half-life is the time in which the quantity being followed falls by half. In the case of `CNC(=O)[C@H](Cc1ccccc1)NC(=O)[C@H](CC(C)C)N[C@H](CCN1Cc2cc3ccccc3cc2C1=O)C(=O)O`, the half-maximal inhibitory concentration (IC50) turned out to be 211 nM at Interstitial collagenase, 63 nM in series [2] and 7880 nM at Stromelysin-1. Moreover, the half-life in series [1] was above 100 h.

On to `CNC(=O)[C@H](CC(C)C)NC(=O)[C@H](CC(C)C)N[C@H](CCN1C(=O)c2cc3ccccc3cc2C1=O)C(=O)O`, for which the IC50 was found to be 49 nM against Interstitial collagenase, 11 nM in series [2] and 1300 nM at Stromelysin-1. The molecule further gave a half-life in series [1] of 27 h.
